Measured values from PMC5573236 (Oncogene, 2008).

Assays:
[1] = target: VHL-Elongin B-Elongin C protein complex (Homo sapiens, UniProt P40337+Q15369+Q15370); experiment: Fluorescence polarization competitive binding assay with VHL; settings: FP competition assay; negative control
androgen receptor (AR) = experiment: Western blot of AR protein levels in LNCaP cells; format: cell-based; settings: 72 h, increasing concentrations that inhibited proliferation
LNCaP cells [2] = experiment: MTT proliferation assay, LNCaP cells; format: cell-based
LNCaP cells [3] = experiment: Cell cycle profile by flow cytometry; format: cell-based; settings: 72 h, propidium iodide staining
Procedure, shortened: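 LNCaP cells kept at 37 °C, 5% CO2, in phenol-red-free RPMI 1640 with 10% FBS. Plated at 30 000 cells per cm2 and treated from 24–48 h after plating. Trypsinised, pelleted at 250 g for 5 min, fixed in 70% ethanol and held at −20 °C. Just before acquisition, stained with 3.4 mM sodium citrate, 0.3% Triton X-100, propidium iodide 0.1 mg/ml and RNase A 20 μg/ml, then run on a flow cytometer.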

PC-3 cells = experiment: MTT proliferation assay, PC-3 cells; format: cell-based; settings: 72 h, same concentrations as used on LNCaP cells
Procedure, shortened: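 Cells were grown in phenol-red-free RPMI 1640 with 10% FBS, 37 °C, 5% CO2, and seeded at 10 000/well. Test compound or free hormone at matched concentrations was added 24–48 h after plating; the PC-3 exposure was 72 h. MTT read-out: medium removed, DMSO solubilisation, absorbance 550 nm. Single triplicate experiment, representative of three.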

MCF-7 cells = experiment: MTT proliferation assay, MCF-7 cells; format: cell-based; settings: same concentrations as used for Protac-B
[4] = system: estrogen receptor-α (ERα); settings: estradiol stimulation; ref Pink and Jordan, 1996; cited from earlier work
T47D cells = experiment: MTT proliferation assay, T47D cells; format: cell-based; settings: same concentrations as used for Protac-B

In the case of “H-Leu-Ala-Ala-Tyr-Ile-Gly-Gly-[D-Arg]9-OH [mutant pentapeptide-G-G-(Arg)9]”, the “binding to VHL” value [1] was “did not detectably bind”.
In the case of “Leu-Ala-Pro(OH)-Tyr-Ile-Gly-Gly-(D-Arg)9 [Protac-AA]”, the “AR protein levels in LNCaP cells” value (androgen receptor (AR)) was “reduced”, the “increase of activity (IC50, LNCaP) over Protac-A” value (LNCaP cells [2]; 72 h and 144 h) was “three to seven” and the “cell cycle effect in LNCaP cells” value (LNCaP cells [3]) was “cell cycle arrest in G1”. The “effect on proliferation of PC-3 cells” value (PC-3 cells) was “not affected”.
For C[C@]12CC[C@@H]3c4ccc(O)cc4CC[C@H]3[C@@H]1CC[C@@H]2O [estradiol, 17β-estradiol], the “effect on proliferation of MCF-7 cells” value (MCF-7 cells) is listed as “no effect”, the “decrease in ERα levels” value [4] is listed as “approximately 50%” and the “effect on proliferation of T47D cells” value (T47D cells) is listed as “no effect”.
With C[C@]12CCC(=O)C[C@@H]1CC[C@@H]1[C@@H]2CC[C@]2(C)[C@@H](O)CC[C@@H]12 [DHT, dihydroxytestosterone] the “effect on LNCaP cell proliferation” value (LNCaP cells [2]; DHT used at the IC50 of Protac-A (12.5 μM)) was “no effect”.
